Shown are actives, neighbours in structure and some others; about 2.7% of the full set was active somewhere.
pPAFAH FP inh: inhibitors of human plasma PAF acetylhydrolase (pPAFAH); Q13093; recombinant pPAFAH, FP-rhodamine probe fluorescence polarization; inhibition, % at 3.39 µM; 330,000 compounds, 1.5% hits; AID 463082;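 active = inhibition above the mean inhibition across the screen plus 3 SD, cut at about 25% in these data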;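 also: inhibitors block binding of the rhodamine activity-based probe so polarization drops; 0% = enzyme with DMSO and 100% = wells lacking pPAFAH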
Target sequence (Q13093 whole entry, looked up): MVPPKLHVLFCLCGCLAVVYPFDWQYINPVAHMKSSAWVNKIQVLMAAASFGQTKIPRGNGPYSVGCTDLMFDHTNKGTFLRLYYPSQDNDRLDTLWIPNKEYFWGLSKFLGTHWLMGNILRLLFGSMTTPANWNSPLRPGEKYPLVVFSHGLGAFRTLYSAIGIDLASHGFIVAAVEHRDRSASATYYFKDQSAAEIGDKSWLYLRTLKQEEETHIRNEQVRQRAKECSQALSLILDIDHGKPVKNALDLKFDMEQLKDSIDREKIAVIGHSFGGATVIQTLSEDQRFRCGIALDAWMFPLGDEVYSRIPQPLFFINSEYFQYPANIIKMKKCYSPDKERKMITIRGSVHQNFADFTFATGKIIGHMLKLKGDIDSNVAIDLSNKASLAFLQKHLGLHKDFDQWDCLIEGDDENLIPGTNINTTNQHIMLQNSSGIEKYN
PAFAH1B3 FP inh: blocks human PAF acetylhydrolase 1B catalytic subunit 3 | recombinant PAFAH1B3, FP-rhodamine probe, fluorescence polarization | 340,000 compounds, 0.28% hits | inhibition, % at 3.39 µM;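 active = inhibition above the screen-wide average of all tested compounds plus 3 SD, cut at about 25% in these data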;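 also: 0% = enzyme with DMSO only and 100% = wells lacking PAFAH1B3 protein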
PAFAH1B2 FP inh: blocks human PAF acetylhydrolase 1b catalytic subunit 2 | AID 492953 | inhibition, % at 3.39 µM | 340,000 compounds, 1.2% hits | P68402 | recombinant PAFAH1B2, FP-rhodamine activity probe, fluorescence polarization;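 active = inhibition above the mean of all tested compounds plus 3 SD, cut at about 24% in these data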;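 also: 0% = enzyme with DMSO and 100% = wells lacking PAFAH1B2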
ARFGAP1 inh: rat ARFGAP1 inhibition; Arfgap1-stimulated ARF1 GTP hydrolysis, GDP FP detection; Q62848; 360,000 compounds, 0.26% hits; inhibition, % at 16.5 µM;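 active = inhibition above a per-plate limit, mean inhibition of low control wells plus 3 SD, cut at about 25% in these data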;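 also: 0% = DMSO wells with enzyme and 100% = wells lacking Arfgap1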
Target sequence (Q62848 1-136 limits assumed): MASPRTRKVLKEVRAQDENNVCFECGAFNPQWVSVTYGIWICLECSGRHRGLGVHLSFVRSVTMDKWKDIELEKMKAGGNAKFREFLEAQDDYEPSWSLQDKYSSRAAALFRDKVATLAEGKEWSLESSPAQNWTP
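System: truncated rat Arfgap1 GAP domain / Medium: HEPES-based buffer, pH 7.5 / Also added: N-terminally truncated human ARF1-GTP substrate / Incubation: enzyme reaction 120 min at 25 °C after 20 min preincubation / Measured by: FP of antibody-bound GDP Alexa 633 tracer, ex 620/em 688 nm / Replicates: singlicate, each compound tested once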
PAFAH2 FP inh: PAFAH2 (human) inhibition. recombinant PAFAH2, FP-rhodamine activity probe, fluorescence polarization. AID 492956. 340,000 compounds, 0.99% hits. inhibition, % at 3.39 µM;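 active = inhibition above the mean over all tested compounds plus 3 SD, cut at about 30% in these data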;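 also: inhibitors block probe labeling of enzyme so polarization drops; 0% = enzyme with DMSO and 100% = wells lacking PAFAH2 protein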
ASAP1 GAP inh: ASAP1 ArfGAP inhibition; Q9ULH1; ASAP1-stimulated ARF1 GTP hydrolysis, GDP FP detection; inhibition, % at 16.5 µM; 360,000 compounds, 0.19% hits; in the data active = inhibition above about 25%;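 also: 0% = vehicle with enzyme and substrate and 100% = no enzyme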
Starred values were filed as active, the others as inactive; nt = not tested or not shown.

SMILES	pPAFAH FP inh	PAFAH1B3 FP inh	PAFAH1B2 FP inh	ARFGAP1 inh	PAFAH2 FP inh	ASAP1 GAP inh
CC(C)(C)CC(C)(C)c1ccc(O)c(CN2CCN(CCC#N)CC2)c1	10.9	-1.1	41.5*	-3.6	-4.3	9.1
O=C(Cn1cnc([N+](=O)[O-])n1)c1ccccc1	nt	8.7	-2.8	0.1	0.9	-3.6
Cc1ccc(NS(=O)(=O)c2ccc(C(=O)NCc3cccnc3)cc2)cc1	27.2*	-2.2	-2.7	-0.1	2.3	-5.0
O=C(NCC1CCCO1)c1ccc(COc2ccc(Cl)cc2)cc1 (stereo not given)	5.4	-1.6	29.1*	-2.1	2.6	3.8
OCCC1CN(Cc2c(F)cccc2Cl)CCN1C1CCCCC1 (stereo not given)	32.5*	-0.8	-3.9	-2.5	-5.3	-15.1
CCn1cc(-c2cc(C(=O)O)c3ccccc3n2)cn1	-0.4	20.2	4.4	-8.2	-7.7	-5.4
CC(C)C1Nc2ccc(S(N)(=O)=O)cc2C2C=CCC21 (stereo not given)	8.7	7.7	32.5*	7.4	5.2	-3.1
Cc1ccc(S(=O)(=O)N2CCOCC2)cc1NC(=O)COc1ccccc1Cc1ccccc1	25.9*	1.1	1.7	2.3	-0.1	6.5
O=C1CC(SCCc2nc3ccccc3[nH]2)C(=O)N1c1ccc(Cl)cc1 (stereo not given)	2.4	0.9	31.5*	0.8	-7.3	0.7
CC(C)=CCc1cc(-c2oc3cc(O)cc(O)c3c(=O)c2O)ccc1O	34.0*	26.2*	12.6	8.4	-8.4	8.1
N/C(=N\OC(=O)CCC1CCCC1)c1ccc([N+](=O)[O-])cc1	7.1	4.4	29.0*	5.4	13.1	-4.0
Cc1ccc(-n2c(SCC(N)=O)nnc2-c2ccco2)cc1	-0.7	4.3	3.5	-1.5	3.0	9.5
COc1cc(OC)c(OC)cc1CCC(C)NCCC(c1ccccc1)c1ccccc1 (stereo not given)	-2.0	7.9	0.9	2.1	4.8	5.0
C[C@H]1CCCCO[C@@H](CN(C)C(=O)NC2CCCCC2)[C@@H](C)CN([C@@H](C)CO)C(=O)c2cc(NC(=O)Cc3ccccc3)ccc2O1	nt	nt	nt	1.1	nt	-2.5
COc1cccc(CN2CCN(Cc3ccc4c(NC(C)=O)cccc4n3)CC2CCO)c1 (stereo not given)	0.1	1.2	3.5	3.0	-13.4	0.9
O=C(Nc1ccc(NS(=O)(=O)c2ccccc2)cc1)c1ccccc1Cl	24.7*	2.6	6.4	3.4	5.7	-14.9
CC(C)(CNC(=O)c1cccc(NS(=O)(=O)c2ccc(Br)cc2)c1)N1CCOCC1	7.3	6.4	27.2*	-3.4	1.8	-7.6
COc1cc2c3nnc(-c4ccc(F)cc4)c-3cn(Cc3ccc(F)cc3)c2cc1OC	4.8	2.4	1.8	15.4	2.7	12.7
Cc1ccc(-c2cc(C(=O)O)c3cc(Br)ccc3n2)o1	27.6*	9.7	23.4	-2.5	12.2	5.3
CN(C(=O)Cc1c(C(=O)O)n(C)c2ccccc12)c1ccc(Cl)cc1	2.2	-3.6	50.5*	6.4	4.3	2.5
CCN(CC(=O)Nc1ccccc1OC)C(=O)c1cc(S(=O)(=O)N2CCCCCC2)ccc1OC	1.8	6.5	6.1	13.6	5.7	17.5
CCCCN1CC(COCc2ccccc2)Oc2cccc(Oc3ccc(F)cc3OC)c2S1(=O)=O (stereo not given)	nt	nt	nt	-11.2	nt	4.1
COc1cc(C2C(C#N)=C(N)Oc3c2ccc2ccccc32)ccc1OCC(=O)Nc1cccc(C)c1 (stereo not given)	32.9*	-18.4	-18.2	13.0	-38.6	14.2
CC(C)C(C)NC(=O)CSc1nnc(-c2c[nH]c3ccccc23)o1 (stereo not given)	6.8	4.9	-0.5	-11.2	3.8	6.0
Cc1ccc(OCCC(=O)OCC(=O)NCc2ccccc2)cc1	29.9*	3.5	1.2	-10.6	-2.5	0.4
SMILES	pPAFAH FP inh	PAFAH1B3 FP inh	PAFAH1B2 FP inh	ARFGAP1 inh	PAFAH2 FP inh	ASAP1 GAP inh
CSCCC(NC(=O)c1ccco1)C(=O)NCCc1ccc(Cl)cc1 (stereo not given)	5.9	9.6	28.1*	-2.5	2.4	0.9
C=CCCC(=O)Nc1nc(C)c(-c2csc(Nc3cc(OC)ccc3OC)n2)s1	33.6*	12.2	2.9	2.8	-11.3	-1.1
CCc1cc2c(nc1CC)CCCN2S(=O)(=O)c1ccc(C(F)(F)F)cc1	nt	nt	nt	-6.5	nt	-9.9
Cc1ccc(CNS(=O)(=O)N(C)C)cc1	2.0	4.0	6.4	1.5	10.9	1.2
CC1(C)Cc2c(C#N)c(N3CCN(C(=O)c4ccccc4Cl)CC3)nc(-c3ccco3)c2CS1	34.4*	5.2	3.9	-3.2	9.6	-6.1
Cc1ccc(C(=O)OCC(=O)Nc2sccc2C(N)=O)cc1NC(=O)c1ccco1	1.2	-1.3	-1.3	7.0	15.6	-15.1
COc1ccc2c(-c3ccccc3)cc(SCC(=O)N(C)C)nc2c1	33.0*	4.9	-0.6	-1.1	5.1	3.4
CCN(CC(=O)Nc1ccc(OC)cc1)C(=O)c1ccc2c(=O)n3c(nc2c1)CCC3	-3.0	2.5	2.4	4.0	6.1	-8.0
C=CCn1c(=O)n(CCOC)c(=O)c2sc3ccccc3c21	27.6*	-4.4	5.4	10.5	2.4	3.6
O=C(O)CCc1ccc(-c2ccc(F)cc2)n1Cc1ccco1	12.0	-0.8	28.9*	-5.5	7.3	2.6
CCC1CCc2c(sc(NC(=O)c3ccoc3C)c2C(N)=O)C1 (stereo not given)	25.3*	-3.7	1.0	-4.6	1.8	-10.5
COc1ccc(/C=N/N2C(=O)CSC2=S)cc1Br	28.8*	-8.8	-7.1	-4.9	0.4	14.7
CC(C)c1ccc(N(C)C(=O)Cc2c(C(=O)O)n(C)c3ccccc23)cc1	5.0	12.8	6.0	7.0	-6.0	-3.6
Cc1ccc(C=C2C(Cl)=C(Cl)C(Cl)=C2Cl)cc1	41.5*	nt	nt	nt	nt	nt
COCc1[nH]nc2c1C(c1ccc(C)cc1)N(Cc1ccccc1)C2=O (stereo not given)	nt	nt	nt	1.2	nt	9.6
Cn1cnnc1Sc1ccc(/C=C(\CCC(=O)O)c2nc3ccccc3s2)cc1[N+](=O)[O-]	7.1	3.5	25.6*	-6.5	-2.7	5.2
Oc1ccc(/C=N/NC(=S)Nc2cccnc2)cc1O	33.1*	13.0	2.3	-3.3	13.2	-2.6
Cc1ccc(CN2CC(C(=O)N3CCN(S(=O)(=O)c4cccc(F)c4)CC3)CC2=O)cc1 (stereo not given)	-0.1	3.9	-1.9	5.5	4.2	1.8
COC(=O)Nc1ccc(SCC(=O)c2cccc([N+](=O)[O-])c2)cc1	-1.3	8.8	4.7	-14.2	-1.2	-13.9
